Results collected from several papers.
Lines come from different studies, so protocols differ.
PDE5A: cGMP-specific 3',5'-cyclic phosphodiesterase (PDE5A, Homo sapiens, UniProt O76074)
EHMT1: Histone-lysine N-methyltransferase EHMT1 (EHMT1, Homo sapiens, UniProt Q9H9B1)
SPHK1: Sphingosine kinase 1 (SPHK1, Homo sapiens, UniProt Q9NYA1)
ADORA2A: Adenosine receptor A2a (ADORA2A, Homo sapiens, UniProt P29274)
OPRK1: Kappa-type opioid receptor (OPRK1, Homo sapiens, UniProt P41145)
CNR1: Cannabinoid receptor 1 (CNR1, Homo sapiens, UniProt P21554)
EDNRA: Endothelin-1 receptor (EDNRA, Homo sapiens, UniProt P25101)
PARP1: Poly [ADP-ribose] polymerase 1 (PARP1, Homo sapiens, UniProt P09874)
PIK3C2B: Phosphatidylinositol 4-phosphate 3-kinase C2 domain-containing subunit beta (PIK3C2B, Homo sapiens, UniProt O00750)

SMILES	target	observed	action	method	concentration	setting	inhibition [%]
CCN1C(=O)[C@@H]2Cc3c([nH]c4ccccc34)[C@@H](c3ccc(OC)c(OC)c3)N2C1=O	PDE5A	enzyme activity	inhibitor	FP	50 µM		75
O=c1c(O)cccc2cc(O)c(O)c(O)c12	EHMT1	cell-free assay			10 µM		3
CN1CCN(CCCOc2ccc(=O)n(-c3ccc(Cl)c(Cl)c3)n2)CC1	Sodium channel protein type 9 subunit alpha (SCN9A, Homo sapiens, UniProt Q15858)	ligand displacement			1 µM		20.5
O=C(CSc1nc2nccnc2c(=O)n1CCc1ccccc1)Nc1ccccc1	SPHK1	enzyme activity	inhibitor		10 µM		< 20
COC(=O)[C@@H]1Cc2c([nH]c3ccccc23)[C@@H](c2ccc(OC)c(OC)c2)N1	PDE5A	enzyme activity	inhibitor	FP	50 µM		7
Oc1ccc(N2CCN(Cc3ccc4oc(-c5ccco5)nc4c3)CC2)cc1	ADORA2A	ligand displacement		radioligand	10 µM	cell membranes	11
N#Cc1cc(Cn2c(N3CCCC3)nc3ccccc32)ccc1F	OPRK1	ligand displacement			10 µM		-11.7
O=C(c1ccc(Cl)cc1)N(Cc1ccccc1)C1CCCCC1	CNR1	cell-free assay			10 µM		11.1
COCCOc1ccc(N2CCN(Cc3ccc4oc(-c5ccco5)nc4c3)CC2)cc1	ADORA2A	ligand displacement		radioligand	10 µM	cell membranes	14
CCCCc1ccc(CCc2ccc(-c3noc([C@@H]4CCCN4C(=N)N)n3)cc2C(F)(F)F)cc1	SPHK1	enzyme activity	inhibitor	radiometric	1 µM		6
CC(C)(C)N1C(=O)[C@@H]2Cc3c([nH]c4ccccc34)[C@@H](c3ccc(Br)s3)N2C1=O	PDE5A	enzyme activity	inhibitor	FP	10 µM		90
N=C(N)N1CCC[C@H]1c1nc(-c2ccc(CCc3ccc(C(F)(F)F)cc3)c(C(F)(F)F)c2)no1	SPHK1	enzyme activity	inhibitor	radiometric	1 µM		12
CC(C)(C)N1C(=O)[C@@H]2Cc3c([nH]c4ccccc34)[C@@H](c3cccnc3)N2C1=O	PDE5A	enzyme activity	inhibitor	FP	50 µM		90
COc1ccc(-c2nc3cc(CN4CCCCC4)ccc3o2)cc1OC	ADORA2A	ligand displacement		radioligand	10 µM	cell membranes	18
[H]/N=C(\N)N1CCC[C@H]1c1nc(-c2ccc(OCC=Cc3ccc(F)cc3)c(C(F)(F)F)c2)no1	SPHK1	enzyme activity	inhibitor	radiometric	1 µM		0
CN(C)C1CCN(CC#Cc2nn(C3CCCC3)c3nc(NCc4ccccc4)ncc23)C1 (centres unmarked)	Cytoplasmic tyrosine-protein kinase BMX (BMX, Homo sapiens, UniProt P51813)	enzyme activity	inhibitor	FRET	1 µM		4
CCCC=CCOc1ccc(-c2noc([C@@H]3CCCN3C(=N)N)n2)cc1C(F)(F)F	SPHK1	enzyme activity	inhibitor	radiometric	1 µM		12
Oc1cccc(Nc2nc(-c3ccc(F)cc3F)cs2)c1	EDNRA	cell-free assay			10 µM		-11.2
CN(C)c1ccc2nc3ccc(=[N+](C)C)cc-3sc2c1	EHMT1	cell-free assay			10 µM		30
CCN1C(=O)[C@@H]2Cc3c([nH]c4ccccc34)[C@H](c3cccnc3)N2C1=O	PDE5A	enzyme activity	inhibitor	FP	50 µM		24
O=C1N=C(N2CCCCN2)S/C1=C\c1ccc(F)cc1O	Thromboxane A2 receptor (TBXA2R, Homo sapiens, UniProt P21731)	ligand displacement		radioligand	10 µM		11
COC(=O)[C@H]1Cc2c([nH]c3ccccc23)[C@@H](c2ccc(OC)c(OC)c2)N1C(=O)CCl	PDE5A	enzyme activity	inhibitor	FP	50 µM		70
COc1cc(NC(C)CCCN)c2ncccc2c1 (centres unmarked)	EHMT1	cell-free assay			10 µM		7
O=C(c1ccc(F)cc1)N(Cc1ccccc1)C1CCCCC1	OPRK1	ligand displacement			10 µM		33

SMILES	target	observed	action	method	concentration	setting	inhibition [%]
CCCCCC=CCOc1ccc(-c2noc([C@@H]3CCCN3C(=N)N)n2)cc1C(F)(F)F (mixture of isomers)	SPHK1	enzyme activity	inhibitor	radiometric	1 µM		54
O=c1c(O)cccc2c([C@H]3Oc4cc(O)cc(O)c4C[C@H]3O)cc(O)c(O)c12	EHMT1	cell-free assay			10 µM		5
Nc1ccc2c(c1)CCCn1nnnc1-2	PARP1	enzyme activity	inhibitor		10 µM		31
CCN(CC)c1ccc(C2Nc3ccc(C(=O)c4ccccc4)cc3NC3=C2C(=O)CC(C)(C)C3)cc1 (centres unmarked)	OPRK1	ligand displacement		radioligand	10 µM		10
CC(C)(C)OC(=O)N1CCN(Cc2ccc3oc(-c4ccco4)nc3c2)CC1	ADORA2A	ligand displacement		radioligand	10 µM	cell membranes	15
Nc1ccc(-c2ccncc2)cc1NC(=O)N1CCCC1	CNR1	ligand displacement		radioligand	10 µM		15
CS(=O)(=O)Nc1cccc(-c2csc(NC(=O)CSc3nc4nccnc4c(=O)n3CCc3ccccc3)n2)c1	PIK3C2B	enzyme activity	inhibitor		10 µM		19
COc1cc(NC(C)=O)c(Cl)cc1C(=O)Nc1nccs1	EDNRA	cell-free assay			10 µM		-1.4
O=C1C=C2CC3(O)COc4c(ccc(O)c4O)C3=C2C=C1O (centres unmarked)	EHMT1	cell-free assay			10 µM		11
O=C(CSc1nc2nccnc2c(=O)n1CCc1ccccc1)Nc1nccs1	PIK3C2B	enzyme activity	inhibitor		10 µM		68
COC(=O)[C@H]1Cc2c([nH]c3ccccc23)[C@H](c2cccnc2)N1	PDE5A	enzyme activity	inhibitor	FP	50 µM		30
O=C(Nc1ccc(S(=O)(=O)N2CCC(Cl)CC2)cc1)c1ccc([N+](=O)[O-])o1	Sigma non-opioid intracellular receptor 1 (SIGMAR1, Homo sapiens, UniProt Q99720)	ligand displacement		radioligand	10 µM		38
Ic1cccc2cnccc12	CNR1	ligand displacement		radioligand	10 µM		3
CCCc1ccc(CCc2ccc(-c3noc([C@@H]4CCCN4C(=N)N)n3)cc2C(F)(F)F)cc1	SPHK1	enzyme activity	inhibitor	radiometric	1 µM		6
Cc1cc(O)c(C=O)c2c1C(=O)Oc1c(C)c(O)c3c(c1O2)C(O)OC3=O (centres unmarked)	EHMT1	cell-free assay			10 µM		-4
Cc1cnc(C(=O)NCCNC(=O)Cn2[nH]c(=O)c3ccccc3c2=O)cn1	PARP1	enzyme activity	inhibitor		0.5 µM		~50
CN(C)c1ccc(C(=C2C=CC(=[N+](C)C)C=C2)c2ccc(N(C)C)cc2)cc1	EHMT1	cell-free assay			10 µM		62
COCCOc1ccc(N2CCN(CCc3ccc4oc(-c5ccco5)nc4c3)CC2)cc1	ADORA2A	ligand displacement		radioligand	10 µM	cell membranes	10
[H]/N=C(\N)N1CCC[C@H]1c1nc(-c2ccc(OCC=Cc3cccc(Br)c3)c(C(F)(F)F)c2)no1	SPHK1	enzyme activity	inhibitor	radiometric	1 µM		12
COc1cc(OC)c2c(=O)[nH]c(-c3c[nH]c4ncccc34)nc2c1	PARP1	enzyme activity	inhibitor	ELISA	10 µM		31
COc1ccc([C@H]2c3[nH]c4ccccc4c3C[C@H]3C(=O)N(C(C)(C)C)C(=O)N23)cc1OC	PDE5A	enzyme activity	inhibitor	FP	50 µM		58
O=c1[nH]c(-c2c[nH]c3ncccc23)nc2ccccc12	PARP1	enzyme activity	inhibitor	ELISA	1 µM		7
COc1ccc(F)cc1C(=O)NCc1ccc(-c2nn([C@@H](C)C(F)(F)F)c(N)c2C(N)=O)cc1	Mitogen-activated protein kinase kinase kinase 3 (MAP3K3, Homo sapiens, UniProt Q99759)	target engagement in cells	inhibitor	chemoproteomics	1 µM		-38.6
